Data on 5 compounds can be found in ChEMBL document CHEMBL1132974 (J Med Chem, 2000).

Experiment [1] addresses Histamine H1 receptor (Rattus norvegicus) (UniProt P31390). Kind of experiment: The compound was evaluated for intrinsic activity in relaxed rat aortic rings with intact endothelium, submaximally precontracted with 15.8 nM U-46,619. It is filed as functional, tissue-based. Set-up: unit not given here. The note with it: Aorta.
Target sequence in this assay (P31390 whole entry): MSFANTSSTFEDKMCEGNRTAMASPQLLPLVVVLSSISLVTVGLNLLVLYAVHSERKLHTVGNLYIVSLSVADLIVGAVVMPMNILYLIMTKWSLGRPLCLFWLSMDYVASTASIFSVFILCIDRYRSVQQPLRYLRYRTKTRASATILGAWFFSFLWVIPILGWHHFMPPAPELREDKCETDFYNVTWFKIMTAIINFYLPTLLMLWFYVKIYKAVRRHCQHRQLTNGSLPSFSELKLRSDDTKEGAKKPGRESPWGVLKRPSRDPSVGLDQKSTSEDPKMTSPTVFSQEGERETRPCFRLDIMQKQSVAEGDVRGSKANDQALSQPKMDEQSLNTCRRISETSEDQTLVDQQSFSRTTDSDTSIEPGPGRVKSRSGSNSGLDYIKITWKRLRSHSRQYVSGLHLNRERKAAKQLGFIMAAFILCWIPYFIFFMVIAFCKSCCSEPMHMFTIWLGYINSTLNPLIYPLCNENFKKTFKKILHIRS
In experiment [2] the target is Histamine H1 receptor (Rattus norvegicus, UniProt P31390). Kind of experiment: Effective concentration for agonism activity in relaxed rat aortic rings with intact endothelium, submaximally precontracted with 15.8 nM U-46,619. It is filed as functional, tissue-based, Aorta.
Sequence of Histamine H1 receptor (Rattus norvegicus, UniProt P31390) (P31390 whole entry): as above
Experiment [3] deals with Histamine H3 receptor (Cavia porcellus, UniProt Q9JI35). Description: Compound was evaluated for its antagonist affinity towards Histamine H3 receptor of guinea pig. It counts as functional. The note with it: read-out: pA2 (converted). The method in brief: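 Electrically stimulated guinea-pig ileal longitudinal muscle with myenteric plexus, isometric (7.5 mN). Cumulative (R)-α-methylhistamine curves were run with and without test compound (20 min), with 1 µM mepyramine present. Values were apparent pA2, or pD'2 where curves were depressed.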
Sequence of Histamine H3 receptor (Q9JI35 whole entry): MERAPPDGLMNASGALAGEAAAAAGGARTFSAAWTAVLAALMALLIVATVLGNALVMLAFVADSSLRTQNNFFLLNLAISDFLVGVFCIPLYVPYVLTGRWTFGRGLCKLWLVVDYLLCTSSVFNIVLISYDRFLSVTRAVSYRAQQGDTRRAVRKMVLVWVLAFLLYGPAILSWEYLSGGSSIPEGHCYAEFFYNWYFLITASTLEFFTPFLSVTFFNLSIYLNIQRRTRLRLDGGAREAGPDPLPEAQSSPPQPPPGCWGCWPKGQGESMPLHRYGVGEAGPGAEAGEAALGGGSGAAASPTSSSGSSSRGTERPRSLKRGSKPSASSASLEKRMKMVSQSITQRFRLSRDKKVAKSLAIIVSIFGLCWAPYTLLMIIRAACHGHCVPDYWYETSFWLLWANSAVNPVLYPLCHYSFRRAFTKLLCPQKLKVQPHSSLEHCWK

Experiment [4] has as its target T1, Histamine H1 receptor (Cavia porcellus, UniProt P31389). Kind of experiment: Antagonism of guinea pig ileum contraction at 100 nM mepyramine. It is filed as functional, tissue-based. The note with it: read-out: pA2 (converted). In a few lines:
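Guinea-pig whole ileal segments (2.0–2.5 cm), isotonic, preload 0.5 g, Tyrode's at 37 °C, 95% O2/5% CO2, with 0.1 µM atropine throughout. […] Apparent pA2 = −log c + log(r−1); full pA2 from Schild plot, slope fixed at 1.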

In experiment [5] the target is Histamine H2 receptor (Cavia porcellus, UniProt P47747). Description: Compound was evaluated for its antagonist affinity towards Histamine H2 receptor of guinea pig. It counts as functional. The note with it: read-out: pA2 (converted).
Sequence of Histamine H2 receptor (P47747 whole entry): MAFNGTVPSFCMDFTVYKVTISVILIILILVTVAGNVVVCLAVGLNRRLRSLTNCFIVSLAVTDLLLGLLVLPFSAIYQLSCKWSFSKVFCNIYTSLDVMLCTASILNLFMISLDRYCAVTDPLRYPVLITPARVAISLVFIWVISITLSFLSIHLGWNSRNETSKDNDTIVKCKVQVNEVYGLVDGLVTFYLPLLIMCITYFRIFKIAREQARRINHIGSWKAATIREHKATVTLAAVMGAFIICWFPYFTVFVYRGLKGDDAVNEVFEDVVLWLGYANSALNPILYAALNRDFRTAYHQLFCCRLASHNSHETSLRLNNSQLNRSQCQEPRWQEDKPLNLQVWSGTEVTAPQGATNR
Experiment [6] addresses Histamine H1 receptor (Cavia porcellus) (UniProt P31389). Kind of experiment: Negative logarithm of receptor dissociation constant Kp was reported in guinea pig ileum whole segment. It is filed as functional, tissue-based. The method in brief: (§1)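 Guinea-pig ileum (0.1 µM atropine, 37 °C Tyrode's). […] Where several partial-agonist concentrations were used, the overall value comes from a Kaumann-Marano plot with slope constrained to unity.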

The target in experiment [7] is T1, Histamine H1 receptor. Description: Effective concentration for agonism activity in endothelium-denuded guinea pig aortic segment. It counts as functional, tissue-based, Aorta. The method in brief:
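Guinea-pig thoracic aortic rings (2–4 mm), endothelium rubbed off, isometric (10 mN), modified Krebs-Henseleit (1.80 mM Ca2+), 37 °C. Cimetidine, corticosterone and cocaine (30 µM each), prazosin and yohimbine (0.3 µM each) and propranolol (0.1 µM) were present. […] The pEC50 shift was corrected using untreated control preparations.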

Experiment [8] addresses T1, Histamine H1 receptor. Kind of experiment: Effective concentration for agonist activity in guinea pig ileum whole segment. It is filed as functional, tissue-based.
Experiment [9] addresses Muscarinic acetylcholine receptor M3 (Cavia porcellus, UniProt Q8VH26). Kind of experiment: Compound was evaluated for its antagonist affinity towards Muscarinic acetylcholine receptor M3 of guinea pig. The note with it: read-out: pA2 (converted). It counts as functional. The method in brief:
(§2)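 Functional antagonism assays in guinea-pig tissues, each run with 1 µM mepyramine present: M3 (whole ileum), β1 (right atrium), 5-HT1B (iliac artery), 5-HT3 (quiescent ileal longitudinal muscle with myenteric plexus). Results are given as apparent pA2, or pD'2 when only curve depression occurred.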

Experiment [10] addresses Histamine H1 receptor (Rattus norvegicus) (UniProt P31390). Description: Compound was evaluated for mepyramine antagonism effects in rat aorta (relaxation) at a mepyramine concentration of 100 nM. As to conditions: read-out: pA2 (converted).
Target sequence in this assay (P31390 whole entry, looked up): as the sequence (P31390 whole entry) above
The target of experiment [11] is Serotonin 3 (5-HT3) receptor. Description: Compound was evaluated for its antagonist affinity towards 5-hydroxytryptamine 3 receptor of guinea pig. It counts as functional, Cavia porcellus. The method in brief:
as §2

The target in experiment [12] is Histamine H1 receptor (Cavia porcellus) (UniProt P31389). Kind of experiment: Antagonist effects was studied on contraction of guinea-pig ileum preparation; value ranges from 3 to 30; f means observed by Kaumann-Marano plot. It counts as functional, tissue-based.
Sequence of Histamine H1 receptor (Cavia porcellus) (P31389 whole entry): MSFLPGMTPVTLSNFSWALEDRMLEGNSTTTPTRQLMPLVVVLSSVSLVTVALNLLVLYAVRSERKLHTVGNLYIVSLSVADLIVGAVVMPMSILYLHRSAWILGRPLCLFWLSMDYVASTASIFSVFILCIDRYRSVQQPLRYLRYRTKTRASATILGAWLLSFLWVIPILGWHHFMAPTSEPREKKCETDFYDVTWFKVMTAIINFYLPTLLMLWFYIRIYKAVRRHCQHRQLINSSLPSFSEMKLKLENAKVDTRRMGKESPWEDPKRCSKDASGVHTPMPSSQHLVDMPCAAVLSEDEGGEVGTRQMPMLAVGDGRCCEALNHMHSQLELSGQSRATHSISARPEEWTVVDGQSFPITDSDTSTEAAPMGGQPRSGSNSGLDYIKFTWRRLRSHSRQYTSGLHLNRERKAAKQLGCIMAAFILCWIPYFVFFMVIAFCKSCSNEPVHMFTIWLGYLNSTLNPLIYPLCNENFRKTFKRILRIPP
The target is the same in experiment [13]. Kind of experiment: concentration of mepyramine was determined; value ranges from 1 to 30. It is filed as functional. In a few lines: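 Guinea-pig ileum segments (either sex), mounted isotonically (0.5 g preload) at 37 °C in aerated Tyrode's with 0.1 µM atropine. […] Full pA2 was taken from an Arunlakshana-Schild plot with the slope constrained to unity.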

For experiment [14], the target named is Histamine H1 receptor (Rattus norvegicus) (UniProt P31390). Description: Intrinsic activity of the histamine as reported in relaxed rat aortic rings with intact endothelium, submaximally precontracted with 15.8 nM U-46,619. It counts as functional, tissue-based. As to conditions: Aorta.
Target sequence in this assay (P31390 whole entry): as the sequence (P31390 whole entry) above
For experiment [15] the target is unchanged. Description: maximum relaxation evoked by carbachol in relaxed rat aortic rings with intact endothelium, submaximally precontracted with 15.8 nM U-46,619. It is filed as functional, tissue-based. As to conditions: Aorta.
Target sequence in this assay (P31390 whole entry): as above
The target of experiment [16] is Histamine H1 receptor (Cavia porcellus) (UniProt P31389). Description: The compound was evaluated for intrinsic activity i.e. maximum histamine controls relative to contraction evoked by 10 uM PGF2-alpha. It is filed as functional. In a few lines:
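Endothelium-denuded guinea-pig aortic rings, set up as in the contraction assay, challenged twice with PGF2α (10 µM). Rings were precontracted with a threshold PGF2α level (usually 0.4–1.5 µM, 10–20% of the 10 µM response).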

The target is the same in experiment [17]. Description: Negative logarithm of receptor dissociation constant Kp was reported guinea pig ileal whole segment. It counts as functional. The method in brief:
as §1

For experiment [18] the target is unchanged. Kind of experiment: Intrinsic activity was reported in guinea pig ileum whole segment. It counts as functional, tissue-based.
Experiment [19] shares this target. Description: The compound was evaluated for intrinsic activity i.e. second curves of histamine controls set to 100%, aorta primed with histamine; termed: intrinsic activity.
For experiment [20] the target is unchanged. Kind of experiment: Negative logarithm of receptor dissociation constant Kp was reported. It is filed as functional. The method in brief:
as §1

Experiment [21] has the same target. Kind of experiment: Intrinsic activity was reported in guinea pig ileum whole segment. It is filed as functional, tissue-based.
Experiment [22] shares this target. Kind of experiment: Relative potency in guinea pig ileum whole segment; value ranges from 0.4 to 0.6. It counts as functional, tissue-based.
Experiment [23] concerns the target Histamine H1 receptor (Rattus norvegicus) (UniProt P31390). Description: Relative potency was recorded in relaxed rat aortic rings with intact endothelium, submaximally precontracted with 15.8 nM U-46,619; value ranges from 244 to 450. It counts as functional, tissue-based. As to conditions: Aorta.
Target sequence in this assay (P31390 whole entry): as above
Experiment [24] has as its target Histamine H1 receptor (Cavia porcellus) (UniProt P31389). Description: Relative potency in guinea pig ileum whole segment; value ranges from 51 to 88. It is filed as functional, tissue-based.
Experiment [25] deals with Histamine H1 receptor (Rattus norvegicus) (UniProt P31390). Kind of experiment: concentration of mepyramine was determined.
Target sequence in this assay (P31390 whole entry, looked up): as the sequence (P31390 whole entry) above

Values joined by “and” are separate entries in the source; they are usually repeats but may differ in a detail not shown here. Equal values may be shown once.

T1 sequence (P31389 whole entry): as the sequence (P31389 whole entry) above
Sequence of Muscarinic acetylcholine receptor M3 (Q8VH26 whole entry): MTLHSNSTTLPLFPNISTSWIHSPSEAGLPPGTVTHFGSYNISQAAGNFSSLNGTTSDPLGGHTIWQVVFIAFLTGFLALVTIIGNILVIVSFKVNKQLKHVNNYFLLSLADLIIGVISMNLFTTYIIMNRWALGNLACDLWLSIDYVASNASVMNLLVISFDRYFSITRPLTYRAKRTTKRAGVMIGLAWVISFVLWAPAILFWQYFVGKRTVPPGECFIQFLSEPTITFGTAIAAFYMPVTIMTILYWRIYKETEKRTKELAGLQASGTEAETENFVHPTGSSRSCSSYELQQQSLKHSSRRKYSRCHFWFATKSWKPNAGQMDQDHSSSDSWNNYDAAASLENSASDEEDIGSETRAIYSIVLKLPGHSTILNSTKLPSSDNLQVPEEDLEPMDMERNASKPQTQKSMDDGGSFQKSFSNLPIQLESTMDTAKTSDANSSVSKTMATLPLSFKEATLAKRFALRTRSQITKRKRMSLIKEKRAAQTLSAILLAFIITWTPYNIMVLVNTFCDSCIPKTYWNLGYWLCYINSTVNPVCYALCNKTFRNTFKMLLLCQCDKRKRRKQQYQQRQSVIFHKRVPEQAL

With `c1ccc(C(CCc2nc(CCNC3CC3)c[nH]2)c2ccccc2)cc1`, the Emax in [1] is 56 and 62. For the same compound, the results for the EC50 in [2], in experiment [7] and in [8] were 355 nM, 2290 nM and 148 nM, respectively. Moreover, the Kb was over 501 nM in experiment [3]; 1.41 nM and 2.14 nM in [4]; 20000 nM in experiment [5]; 933 nM in experiment [9]; 5.75 nM in experiment [10]. Also, the pKp in experiment [6] came out at 6.17.

In experiment [11], `NCCc1c[nH]c(CCC(c2ccccc2)c2ccccc2)n1` yielded a pA2 of under 5.7. Moreover, the results for the Concentration in [12] and in [13] were 30 µM and 30 nM, respectively. Besides, the Emax was determined as 50 in experiment [14]; 46 in experiment [15]; 84 in experiment [16]; 100 in experiment [18]; 72 in experiment [19]. The pKp in experiment [17] was determined as 6.04.

For the compound `NCCc1c[nH]c(CC(c2ccccc2)c2ccccc2)n1`, the pKp in [20] was determined as 3.87. In experiment [21], this compound gave an Emax of 50. Further, in [22], the Relative potency is 0.5. In experiment [8], this compound gave an EC50 of 40700 nM.

In the case of `c1ccc(C(CCc2nc(CCN3CCCC3)c[nH]2)c2ccccc2)cc1`, the figures for the Emax in [1] and in [21] were 21 and 28, respectively. In addition, the EC50 in experiment [2] was 1350 nM; in [8] it was 295 nM. Besides, the Relative potency is 331 in experiment [23] and 67 in [24]. The pKp in experiment [6] was 6.52. In experiment [25], this compound yielded a Concentration of 100 nM.

Turning to `CCNCCc1c[nH]c(CCC(c2ccccc2)c2ccccc2)n1`, the Emax in experiment [1] was 44 and 47; in [21], 89. Also, the EC50 in experiment [2] was 646 nM; in [8], 302 nM. For the same compound, the Kb in [3] is over 1000 nM; in experiment [4] (in the assay text read “at 5 nM mepyramine” for “at 100 nM mepyramine”), 1.55 nM; in experiment [5], 31600 nM; in [9] it was 1020 nM. This compound also had a pKp in [6] of 5.75.

As a reminder, the EC50 is the concentration giving half of the maximal effect. The term pA2 denotes the negative logarithm of the molar antagonist concentration that doubles the agonist concentration needed for the same response.
